Measured values: publication PMC2225614 (The Journal of General Physiology, 2001)

System: CHM 15 (switched NH2-terminal domain through part of S1)
Test: Genistein inhibition of closed chimeric channel CHM 15
Format: biochemical, bovine/rat
Settings: closed channels; behaved like parent channel
In short: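 Chimeric RETα/OLFα channels were expressed in Xenopus oocytes (50 nl of 50 ng/μl RNA, 2–7 d), and the vitelline membrane was removed. Inside-out patches were bathed in symmetrical 115 mM NaCl, 5 mM EGTA, 1 mM EDTA, 5 mM HEPES, pH 7.5, held at −75 mV. Test compound was preapplied 1 min to closed channels, then saturating 2 mM cGMP; residual current normalized to Imax.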

Structure (SMILES): O=c1c(-c2ccc(O)cc2)coc2cc(O)cc(O)c12 [genistein]
- effect of domain switch on genistein inhibition: had no effect
